# High-throughput results from PubChem.
# Rows were chosen to be rich in hits. Some 0.88% of all compounds tested hit in one or more screens of this group.
# APJ ag: agonists of human apelin receptor APJ, primary screen, CHO-K1 cells, PathHunter beta-arrestin, luminescence; actives 0.11% (n = 330,000); P35414; activation, % at 20 µM; 0% DMSO wells, 100% apelin;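 active = activation more than six SD over the plate average, tested at 20 µM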;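 also: 0% = DMSO alone and 100% = apelin-13 at 10 nM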
#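 Assay system: CHO-K1 cells stably expressing ProLink-tagged human APJ and arrestin–beta-gal acceptor. Compound dosing: 20 µM single point, 1% DMSO. Times: 16-18 h seeding, 90 min dark compound exposure, 60 min detection. Detection: beta-gal luminescence. Evaluation: APJ–arrestin association signal. Controls: negative DMSO alone, positive Apelin-13 at 10 nM.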
# PKA-R1A activ: activators of PKA-R1A holoenzyme, primary screen, biochemical, fluorescence polarization, Cy5-IP20, bovine R1A, mouse PKAc; actives 0.083% (n = 340,000); PKA-R1A dissociation; scaled: DMSO 0%, 113 µM cGMP 100%; activation, % at 11.4 µM;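 active = percent activation above the mean of all tested compounds plus 3 SD, cut at about 19% in these data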;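 also: higher means more PKAc released from R1A so a rise in polarization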
# PKA-R2B activ: activators of PKA-R2B holoenzyme, primary screen, biochemical, fluorescence polarization, Cy5-IP20, human; cAMP-dependent protein kinase catalytic subunit beta (Homo sapiens) + cAMP-dependent …; PKA-R2B holoenzyme dissociation; R2B truncated from residue 108, S112A mutant; 0% DMSO only, 100% 113 µM cGMP; activation, % at 11.4 µM; actives 0.079% (n = 340,000); AID 504700, 2011;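 active = activation above a cutoff set at the mean over all compounds plus 3 SD, cut at about 18% in these data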;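 also: higher means more holoenzyme dissociation and a rise in polarization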
# Target sequence (P31323 whole entry, looked up, other chains not shown, the tested form may be a part): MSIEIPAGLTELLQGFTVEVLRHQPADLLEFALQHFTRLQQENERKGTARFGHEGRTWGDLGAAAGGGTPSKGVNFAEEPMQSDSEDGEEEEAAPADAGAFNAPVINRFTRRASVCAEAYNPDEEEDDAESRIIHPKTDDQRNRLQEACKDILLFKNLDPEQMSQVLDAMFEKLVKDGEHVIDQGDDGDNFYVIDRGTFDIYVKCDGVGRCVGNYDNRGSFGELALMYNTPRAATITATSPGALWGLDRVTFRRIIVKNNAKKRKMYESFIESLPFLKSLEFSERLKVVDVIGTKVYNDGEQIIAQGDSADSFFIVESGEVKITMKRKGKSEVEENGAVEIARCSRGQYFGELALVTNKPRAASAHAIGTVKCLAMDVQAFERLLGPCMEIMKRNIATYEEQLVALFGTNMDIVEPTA
# APJ antag: antagonists of human apelin receptor APJ, primary screen, CHO-K1 cells, beta-arrestin complementation, luminescence | inhibition, % at 20 µM | actives 0.32% (n = 330,000);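 active = inhibition above about 40% at 20 µM, limit read from the data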;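 also: cells challenged with 10 nM apelin-13 agonist together with compound; plate controls were apelin-13 plus DMSO wells for no effect and DMSO wells lacking apelin-13 for full effect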
# CXCR6 inh: CXCR6 receptor inhibitors, primary screen, cell-based, beta-arrestin, luminescence, CHO-K1 PathHunter, 1536-well | C-X-C chemokine receptor type 6 (Homo sapiens), O00574 | inhibition, % at 20 µM | actives 0.36% (n = 360,000) | AID 602244, 2012; in the data active = inhibition above about 34%, passing the limit was not always enough;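 also: antagonist mode with CXCL16 agonist at 10 nM final; 0% = 10 nM CXCL16 with DMSO and 100% = unstimulated wells without agonist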
# CCR6 antagonist: CCR6 receptor antagonists, primary screen, cell-based, CHO-K1, luminescence, beta-arrestin, uHTS. C-C chemokine receptor type 6 (Homo sapiens), P51684. CHO-K1 CCR6 PathHunter beta-arrestin, CCL20-stimulated. inhibition, % at 20 µM. actives 0.49% (n = 340,000);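 active = compounds whose inhibition of the agonist-driven luminescence signal at 20 µM reaches about 50%, limit read from the data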;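 also: cells stimulated with CCL20 at 14 nM final; plate controls were DMSO with CCL20 for no effect and DMSO without agonist for full effect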
# * marks the source's active call; other numbers are inactive results; / = not tested or not shown.
SMILES,APJ ag,PKA-R1A activ,PKA-R2B activ,APJ antag,CXCR6 inh,CCR6 antagonist
Oc1ccccc1-c1nc(NCc2ccco2)c2ccccc2n1,0.2,2.4,-5.2,11.3,3.9,-4.0
CC(=O)Nc1ccc(Oc2ccc(S(=O)(=O)N3CCCC3)cn2)cc1,-2.9,1.6,1.0,-0.1,1.9,8.3
COc1ccc(C(C[N+](=O)[O-])C2(c3ccc(OC)c(OC)c3)C(=O)c3ccccc3C2=O)cc1 (stereo not given),/,-10.1,-11.5,/,28.6,59.1*
CCOC(=O)N1CCN(C(=O)C2CCN(C(=O)c3ccccc3C)CC2)CC1,/,-8.6,-0.9,/,108.9*,/
O=C(NCc1ccccc1)c1nc2ccccc2s1,-1.0,6.0,5.1,-4.8,1.7,15.2
CC1CCc2c(sc(NC(=O)c3ccc(-c4ccccc4[N+](=O)[O-])o3)c2C#N)C1 (stereo not given),-7.0,-8.1,-2.7,24.0,33.3,58.2*
CCC(CC)c1nnc(NC(=O)c2cc([N+](=O)[O-])ccc2N2CCCCC2)s1,-0.9,-3.3,-1.6,18.2,16.2,70.8*
CC1=NC(Nc2nc(C)c3ccccc3n2)=NC(C)(C)C1,/,-1.1,-6.7,/,37.4,58.1*
COC(=O)c1c[nH]n2c(=O)c(C(C)C)c(C)nc12,3.6,-2.3,-12.4,-37.0,3.2,5.0
CCOC(=O)c1c(N2C(=O)C=CC2=O)sc(C)c1C,0.5,2.1,-0.3,-5.2,61.0*,/
COc1ccc(NC(=S)NC(NC(=O)c2cccc(Cl)c2)C(Cl)(Cl)Cl)c([N+](=O)[O-])c1 (stereo not given),-3.6,-3.3,-1.4,39.5,20.2,58.0*
N#Cc1c(NC(=O)c2ccc(-c3ccccc3[N+](=O)[O-])o2)sc2c1CCCC2,-1.4,-3.0,1.1,21.7,30.9,37.1
Cn1c(SCC(=O)Nc2ccccc2Cl)nnc1C1CC1,2.1,3.6,-4.3,1.6,-2.8,-6.3
COc1ccc(-c2csc(N3C(=N)SCC3=O)n2)cc1,-6.3,-6.9,-11.1,19.2,28.6,55.8*
N=C1S/C(=C\c2ccc(-c3cccc(Cl)c3)o2)C(=O)N1c1nccs1,/,0.7,0.9,/,54.4*,81.9*
Cc1c([N+](=O)[O-])cc(N2C(=O)C=CC2=O)cc1[N+](=O)[O-],/,11.3,0.8,/,52.0*,/
NC(=O)CSc1nc2ccccc2n1-c1ccccc1,-1.7,-18.8,-4.6,21.0,0.5,-5.7
CC(=O)C1CCC2C3C=CC4=CC(=O)CCC4(C)C3CCC12C (stereo not given),/,/,/,/,-10.1,/
COc1ccnc(CSC(N)=Nc2cccc(C(F)(F)F)c2)c1,/,-3.9,-5.4,/,28.4,53.5*
COc1ccc(-c2cc3nc(C)c(CCC(=O)NCc4ccco4)c(C)n3n2)c(OC)c1,-1.6,4.3,-6.8,10.8,-2.6,-2.7
C#CCOCCOCCOCCNc1nc(N2CCN(C(=O)[C@H]([C@@H](C)CC)n3cc([C@@H](N)CO)nn3)CC2)nc(N2CCN(C(=O)[C@H](CCCCN)n3cc([C@@H](N)CO)nn3)CC2)n1,-3.4,-5.2,-14.8,6.0,6.8,2.1
C=CCOc1ccccc1CN1CCC(CO)(CCOc2ccccc2)CC1,2.2,-4.7,5.9,-18.2,2.0,0.5
Cc1ccc(Cc2cnc(NC(=O)/C(C#N)=C/c3ccc(-c4ccc([N+](=O)[O-])cc4)o3)s2)cc1,-10.6,0.6,2.4,38.1,38.9,58.6*
COc1cc(/C=C2\SC(=O)N(Cc3ccc(Cl)cc3)C2=O)cc([N+](=O)[O-])c1O,/,2.0,-3.2,/,37.7,55.8*
CCN(CC)C(=O)C1=C(C)N(Cc2ccc(OC)cc2)C(=O)C(CC(=O)NCCN2CCOCC2)C1 (stereo not given),/,0.6,1.0,/,9.0,/
SMILES,APJ ag,PKA-R1A activ,PKA-R2B activ,APJ antag,CXCR6 inh,CCR6 antagonist
Cc1[nH]n(-c2ccccc2)c(=O)c1C(C[N+](=O)[O-])c1ccc(Br)cc1 (stereo not given),2.0,4.1,13.2,14.4,44.6*,35.5
O=[N+]([O-])c1c(NCCCO)cc(N2CCCCCC2)c2nonc12,-0.6,-4.2,-2.0,25.3,5.7,12.7
CCCCc1c(-c2ccccc2)ncn1CCc1ccccc1OC,/,/,/,/,-2.9,/
CCCC(=O)Nc1ccc(NC(=O)C2CC2)cn1,-3.9,-1.6,-4.8,-3.6,2.0,-0.1
COc1ccc2c(c1)C(=O)O[C@@H](c1ccccc1)C[C@@H](O)C(=O)CC2,/,/,/,/,-13.7,/
FC(F)(F)c1nnc(-c2ccccc2)nc1Oc1ccc(Cl)cc1Cl,-3.7,-5.5,0.6,8.1,29.2,55.9*
CCOc1ncccc1C(=O)N1CCCSC1=Nc1ccc(C(C)=O)cc1,-2.8,0.0,-10.2,9.1,-3.2,12.0
Cc1cccc(-c2cnc(C(O)c3ccc(F)c(C)c3)[nH]2)c1 (stereo not given),/,/,/,/,5.3,/
O=C(Nc1ccccc1Oc1ccccc1)c1cccs1,-1.7,2.5,6.2,-8.4,10.0,12.0
COc1ccc(OC)c(NC(=O)CN2C(=O)NC(C)(c3ccc4c(c3)OCCO4)C2=O)c1 (stereo not given),-1.7,-16.2,3.9,4.2,-0.4,9.1
CC1=NN(C(=O)c2ccc(Cl)cc2)C(O)(c2ccccc2)C1 (stereo not given),-5.3,5.8,3.2,15.2,17.5,55.0*
